Source: ChEMBL document CHEMBL1126276, “Synthesis and antimalarial properties of 1-imino derivatives of 7-chloro-3-substituted-3,4-dihydro-1,9(2H,10H)-acridinediones and related structures” (J Med Chem, 1992)
Values joined by “and” are separate entries in the source; they are usually repeats but may differ in a detail not shown here. Identical values can stand only once.

Assays:
Format in all cases: functional
Plasmodium berghei [1] = assay: Antimalarial activity Plasmodium berghei infected mice (Mus musculus) after 640 mg/kg subcutaneous dose
How it was run: (§1)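 […] in mice infected with a normal drug-sensitive P. berghei strain. Compound dissolved or suspended in sesame or peanut oil, given as a single subcutaneous dose 72 h postinfection.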

Plasmodium berghei [2] = assay: Antimalarial activity in Plasmodium berghei infected mice (Mus musculus) after subcutaneous 640 mg/kg dose
How it was run: (§2)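 Normal drug-sensitive P. berghei strain in mice. Compound dissolved or suspended in sesame or peanut oil, given parenterally as a single subcutaneous dose 72 h postinfection.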

Plasmodium berghei [3] = assay: Antimalarial activity in Plasmodium berghei infected mice (Mus musculus) after 160 mg/kg subcutaneous dose; how it was run: as §1
Plasmodium berghei [4] = assay: (§3) Antimalarial activity in Plasmodium berghei infected mice (Mus musculus) after 40 mg/kg subcutaneous dose; how it was run: as §1
Plasmodium berghei [5] = assay: Antimalarial activity in Plasmodium berghei infected mice (Mus musculus) after subcutaneous 160 mg/kg dose; how it was run: as §2
Plasmodium berghei [6] = assay: Antimalarial activity in Plasmodium berghei infected mice (Mus musculus) after 20 mg/kg subcutaneous dose; how it was run: as §1
Plasmodium berghei [7] = assay: (§4) Antimalarial activity in Plasmodium berghei infected mice (Mus musculus) after 80 mg/kg subcutaneous dose; how it was run: as §1
Plasmodium berghei [8] = assay: Antimalarial activity in Plasmodium berghei infected mice (Mus musculus) after subcutaneous 320 mg/kg dose; how it was run: as §2
Plasmodium berghei [9] = assay: as §4; how it was run: as §2; remark: listed apart in the source
Plasmodium berghei [10] = assay: as §3; how it was run: as §2; remark: listed apart in the source

SMILES	Delta mean survival time (Plasmodium berghei [1])	No. of cured mice (Plasmodium berghei [2])	Delta mean survival time (Plasmodium berghei [3])	Delta mean survival time (Plasmodium berghei [4])	No. of cured mice (Plasmodium berghei [5])	Delta mean survival time (Plasmodium berghei [6])	Delta mean survival time (Plasmodium berghei [7])	No. of cured mice (Plasmodium berghei [8])	No. of cured mice (Plasmodium berghei [9])	No. of cured mice (Plasmodium berghei [10])	Delta mean survival time (Plasmodium berghei [1]; 640 mg/kg)
Cc1ccc(C2CC(=O)c3c(nc4ccc(Cl)cc4c3O)C2)cc1 (stereo not drawn)	11.7	2	8.7	3.9	2						
O=C1CC(c2ccccc2Cl)Cc2nc3ccc(Cl)cc3c(O)c21 (stereo not drawn)	9.6	1	0.4	2.7	1	1.5	5.5				
O=C1CC(c2ccccc2Cl)Cc2c1c(=O)c1cc(Cl)ccc1n2O (stereo not drawn)	9	4	4.5	4.6	1	1.7					
COc1ccc(C2C/C(=N\CCCN(C)C)c3c(nc4ccc(Cl)cc4c3O)C2)cc1 (stereo not drawn)	11.2	1	4.5	0.5							
O=c1c2c(n(O)c3ccc(Cl)cc13)CC(c1ccc(Cl)c(Cl)c1)C/C2=N\CCCN(CCO)CCO (stereo not drawn)		5	10.6	5.6	4	1.2	7.9	5	1		
CC(C/N=C1\CC(c2ccc(C(F)(F)F)cc2)Cc2nc3ccc(Cl)cc3c(O)c21)N(C)C (stereo not drawn)		5			5					5	
CC1C(=O)c2c(n(O)c3ccc(Cl)cc3c2=O)CC1c1ccc(C(F)(F)F)cc1 (stereo not drawn)		5		7.8	5	5.2	14.1	5	2		
O=C1CC(c2ccc(C(F)(F)F)cc2)Cc2nc3ccc(C(F)(F)F)cc3c(O)c21 (stereo not drawn)	-0.1		0.1	0.1							
Cc1ccc(C2CC(=O)c3c(n(O)c4ccc(Cl)cc4c3=O)C2)cc1 (stereo not drawn)	6.9		3.1	0.6		0.8	2.8				
CCN(CC)CCC/N=C1\CC(c2cc(OC)c(OC)c(OC)c2)Cc2c1c(=O)c1cc(Cl)ccc1n2O (stereo not drawn)	6.1		0.7	0.4							
O=C1CC(c2ccncc2)Cc2c1c(=O)c1cc(Cl)ccc1n2O (stereo not drawn)	2		0.2	0							
O=C1CC(c2ccccc2C(F)(F)F)Cc2nc3ccc(Cl)cc3c(O)c21 (stereo not drawn)	8.3		8.5	0.7							
CC(C/N=C1\CC(c2cccc(C(F)(F)F)c2)Cc2c1c(=O)c1cc(Cl)ccc1n2O)N(C)C (stereo not drawn)		5	8.6	11.9	2	4	9.2	5		1	
O=C1CC(c2ccc(C(F)(F)F)cc2)Cc2c1c(=O)c1c(Cl)c(Cl)ccc1n2O (stereo not drawn)		2	7	7	2	4.5	7.8	3			9.8 and 7
NCC/N=C1\CC(c2ccc(Cl)cc2Cl)Cc2nc3ccc(Cl)cc3c(O)c21 (stereo not drawn)		5			5					5	
CCN(CC/N=C1\CC(c2ccc(Cl)c(Cl)c2)Cc2c1c(=O)c1cc(Cl)ccc1n2O)CC(C)(C)O (stereo not drawn)				8.2	5	6.3	8	5	4		
CN(C)CCC/N=C1\CC(c2ccc(C(F)(F)F)cc2)Cc2nc3c(Br)cc(Br)cc3c(O)c21 (stereo not drawn)	0.4		0.2	0.2							
O=C1CC(c2ccc(Cl)cc2Cl)Cc2nc3c(Cl)ccc(Cl)c3c(O)c21 (stereo not drawn)	-0.1		0.3	0.1							
